Values after ≈ are worked out from the molar mass of the structure shown. Active and inactive are the calls of the source. No cut-off for these calls is given here.
Assays:
Mus musculus [1] = assay: Analgesic activity Wistar albino mouse assessed as tail withdrawal latency time at 100 mg/kg, po administered by intragastric tube after 60 mins (reference value: 1.363 +/- 0.1297 sec); format: functional
Mus musculus [2] = assay: Analgesic activity Wistar albino mouse assessed as tail withdrawal latency time at 100 mg/kg, po administered by intragastric tube after 120 mins (reference value: 1.363 +/- 0.1297 sec); format: functional
Mus musculus [3] = assay: Analgesic activity Wistar albino mouse assessed as tail withdrawal latency time at 100 mg/kg, po administered by intragastric tube after 180 mins (reference value: 1.363 +/- 0.1297 sec); format: functional
Staphylococcus aureus [4] = assay: Antibacterial activity against Staphylococcus aureus ATTC 25923 after 16 to 18 hrs by serial dilution method; format: functional
In short: (§1)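 Serial drug dilutions in Mueller-Hinton broth adjusted to pH 5.0 with phosphate buffer, inoculated with standardized bacterial suspension, incubated 16–18 h at 37 °C; MIC taken as lowest concentration without conspicuous growth.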

Staphylococcus aureus [5] = assay: Antibacterial activity against Staphylococcus aureus ATTC 25923 at MIC after 3 to 4 days by disc diffusion method; format: functional
In short: (§2)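 Agar well diffusion: seeded agar plates dried 1 h at 37 °C, wells punched and filled with test compound at MIC level in DMSO; DMSO solvent control. Plates in triplicate, kept at 37 °C for 3–4 days; zone of inhibition read.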

Escherichia coli [6] = assay: Antibacterial activity against Escherichia coli ATTC 25922 after 16 to 18 hrs by serial dilution method; format: functional; in short: as §1
Escherichia coli [7] = assay: Antibacterial activity against Escherichia coli ATTC 25922 at MIC after 3 to 4 days by disc diffusion method; format: functional; in short: as §2
Pseudomonas aeruginosa [8] = assay: Antibacterial activity against Pseudomonas aeruginosa ATTC 27853 after 16 to 18 hrs by serial dilution method; format: functional; in short: as §1
Pseudomonas aeruginosa [9] = assay: Antibacterial activity against Pseudomonas aeruginosa ATTC 27853 at MIC after 3 to 4 days by disc diffusion method; format: functional; in short: as §2
Klebsiella pneumoniae [10] = assay: Antibacterial activity against recultured Klebsiella pneumoniae after 16 to 18 hrs by serial dilution method; format: functional; in short: as §1
Klebsiella pneumoniae [11] = assay: Antibacterial activity against recultured Klebsiella pneumoniae at MIC after 3 to 4 days by disc diffusion method; format: functional; in short: as §2
Talaromyces marneffei [12] = assay: Antifungal activity against recultured Penicillium marneffei by serial plate dilution method; format: functional
Talaromyces marneffei [13] = assay: Antifungal activity against recultured Penicillium marneffei at MIC after 3 to 4 days; format: functional
[14] = test system: Trichophyton mentagrophytes; assay: Antifungal activity against recultured Trichophyton mentagrophytes by serial plate dilution method; format: functional
[15] = test system: Trichophyton mentagrophytes; assay: Antifungal activity against recultured Trichophyton mentagrophytes at MIC after 3 to 4 days; format: functional
Aspergillus flavus [16] = assay: Antifungal activity against Aspergillus flavus NCIM 524 by serial plate dilution method; format: functional
Aspergillus flavus [17] = assay: Antifungal activity against Aspergillus flavus NCIM 524 at MIC after 3 to 4 days; format: functional
Aspergillus fumigatus [18] = assay: Antifungal activity against Aspergillus fumigatus NCIM 902 by serial plate dilution method; format: functional
Aspergillus fumigatus [19] = assay: Antifungal activity against Aspergillus fumigatus NCIM 902 at MIC after 3 to 4 days; format: functional
Rattus norvegicus = assay: Antiinflammatory activity rat assessed as reduction of carrageenan-induced paw oedema at 100 mg/kg, po administered 30 mins before carrageenan challenge measured after 60 to 180 mins; format: functional, organism-based; design: dose 100 mg/kg
In short: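 Rats randomly assigned, 100 mg/kg orally as suspension in 1% carboxymethyl cellulose, 30 min before carrageenan injected into right hind paw. Paw thickness measured with vernier callipers at 60, 120 and 180 min. Diclofenac reference; mean ± SEM, n = 6, vs vehicle control.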

| SMILES | Time (Mus musculus [1]) [s] | Time (Mus musculus [2]) [s] | Time (Mus musculus [3]) [s] | MIC (Staphylococcus aureus [4]) [µM] | diameter of the inhibition zone (DIZ) (Staphylococcus aureus [5]) [mm] | MIC (Escherichia coli [6]) [µM] | diameter of the inhibition zone (DIZ) (Escherichia coli [7]) [mm] | MIC (Pseudomonas aeruginosa [8]) [µM] | diameter of the inhibition zone (DIZ) (Pseudomonas aeruginosa [9]) [mm] | MIC (Klebsiella pneumoniae [10]) [µM] | diameter of the inhibition zone (DIZ) (Klebsiella pneumoniae [11]) [mm] | MIC (Talaromyces marneffei [12]) [µM] | diameter of the inhibition zone (DIZ) (Talaromyces marneffei [13]) [mm] | MIC [14] [µM] | diameter of the inhibition zone (DIZ) [15] [mm] | MIC (Aspergillus flavus [16]) [µM] | diameter of the inhibition zone (DIZ) (Aspergillus flavus [17]) [mm] | MIC (Aspergillus fumigatus [18]) [µM] | diameter of the inhibition zone (DIZ) (Aspergillus fumigatus [19]) [mm] | Activity (Rattus norvegicus) |
| --- | --- | --- | --- | --- | --- | --- | --- | --- | --- | --- | --- | --- | --- | --- | --- | --- | --- | --- | --- | --- |
| COc1ccc(Br)c(-c2nnc3n2NC(c2ccc(-c4ccccc4)cc2)S3)c1 (centres undefined) | 2.102 | 2.067 | 2.455 | 26.9 (≈ 12.5 µg/mL) | 11 | 26.9 (≈ 12.5 µg/mL) | 11 | 26.9 (≈ 12.5 µg/mL) | 11 | 13.4 (≈ 6.25 µg/mL) | 16 | 26.9 (≈ 12.5 µg/mL) | 11 | 26.9 (≈ 12.5 µg/mL) | 11 | 13.4 (≈ 6.25 µg/mL) | 16 | 26.9 (≈ 12.5 µg/mL) | 11 | – |
| COc1ccc(Br)c(-c2nnc3n2NC(c2ccccc2)S3)c1 (centres undefined) | 3.181 | 3.46 | 3.391 | 32.1 (≈ 12.5 µg/mL) | 11 | 16.1 (≈ 6.25 µg/mL) | 16 | 32.1 (≈ 12.5 µg/mL) | 11 | 32.1 (≈ 12.5 µg/mL) | 11 | 6.25 (≈ 2.43 µg/mL) | 16 | 12.5 (≈ 4.87 µg/mL) | 11 | 12.5 (≈ 4.87 µg/mL) | 11 | 6.25 (≈ 2.43 µg/mL) | 16 | – |
| COc1ccc(Br)c(-c2nnc3n2NC(c2ccc(C)cc2)S3)c1 (centres undefined) | 2.403 | 2.643 | 2.438 | 31 (≈ 12.5 µg/mL) | 11 | 15.5 (≈ 6.25 µg/mL) | 16 | 15.5 (≈ 6.25 µg/mL) | 16 | 15.5 (≈ 6.25 µg/mL) | 16 | 31 (≈ 12.5 µg/mL) | 11 | 31 (≈ 12.5 µg/mL) | 11 | 15.5 (≈ 6.25 µg/mL) | 16 | 15.5 (≈ 6.25 µg/mL) | 16 | Active |
| CCC(C)n1ncn(-c2ccc(N3CCN(c4ccc(OCC5COC(Cn6cncn6)(c6ccc(Cl)cc6Cl)O5)cc4)CC3)cc2)c1=O (centres undefined) [ITRACONAZOLE] | – | – | – | – | – | – | – | – | – | – | – | 2.21 (≈ 1.56 µg/mL) | 22 | 8.86 (≈ 6.25 µg/mL) | 30 | 8.86 (≈ 6.25 µg/mL) | 25 | 8.86 (≈ 6.25 µg/mL) | 23 | – |
| COc1ccc(Br)c(-c2nnc3sc(-c4cc(C)cc(C)c4)nn23)c1 | 2.175 | 2.075 | 2.238 | 30.1 (≈ 12.5 µg/mL) | 11 | 15.1 (≈ 6.25 µg/mL) | 16 | 15.1 (≈ 6.25 µg/mL) | 16 | 15.1 (≈ 6.25 µg/mL) | 16 | 30.1 (≈ 12.5 µg/mL) | 11 | 15.1 (≈ 6.25 µg/mL) | 16 | 15.1 (≈ 6.25 µg/mL) | 16 | 15.1 (≈ 6.25 µg/mL) | 16 | – |
| CC(C)=CCN1CC[C@]2(C)c3cc(O)ccc3C[C@H]1[C@H]2C [(+)-PENTAZOCINE] | 7.075 | 6.863 | 7.025 | – | – | – | – | – | – | – | – | – | – | – | – | – | – | – | – | – |
| COc1ccc(C2Nn3c(nnc3-c3cc(OC)ccc3Br)S2)c(OC)c1 (centres undefined) | 2.39 | 2.642 | 2.492 | 27.8 (≈ 12.5 µg/mL) | 11 | 13.9 (≈ 6.25 µg/mL) | 16 | 13.9 (≈ 6.25 µg/mL) | 16 | 13.9 (≈ 6.25 µg/mL) | 16 | 13.9 (≈ 6.25 µg/mL) | 16 | 27.8 (≈ 12.5 µg/mL) | 11 | 27.8 (≈ 12.5 µg/mL) | 11 | 27.8 (≈ 12.5 µg/mL) | 11 | Active |
| CC1(C)S[C@@H]2[C@H](NC(=O)[C@H](N)c3ccccc3)C(=O)N2[C@H]1C(=O)O [AMPICILLIN] | – | – | – | 4.46 (≈ 1.56 µg/mL) | 22 | 17.9 (≈ 6.25 µg/mL) | 30 | 17.9 (≈ 6.25 µg/mL) | 25 | 17.9 (≈ 6.25 µg/mL) | 23 | – | – | – | – | – | – | – | – | – |
| COc1ccc(Br)c(-c2nnc3sc(-c4ccccc4)nn23)c1 | 1.963 | 2.125 | 2.5 | 32.3 (≈ 12.5 µg/mL) | 11 | 32.3 (≈ 12.5 µg/mL) | 11 | 32.3 (≈ 12.5 µg/mL) | 11 | 32.3 (≈ 12.5 µg/mL) | 11 | 16.1 (≈ 6.25 µg/mL) | 16 | 32.3 (≈ 12.5 µg/mL) | 11 | 32.3 (≈ 12.5 µg/mL) | 11 | 32.3 (≈ 12.5 µg/mL) | 11 | – |
| COc1ccc(Br)c(-c2nnc3sc(-c4ccc(I)cc4I)nn23)c1 | 2.038 | 2.088 | 2.225 | 19.6 (≈ 12.5 µg/mL) | 11 | 19.6 (≈ 12.5 µg/mL) | 11 | 19.6 (≈ 12.5 µg/mL) | 11 | 19.6 (≈ 12.5 µg/mL) | 11 | 19.6 (≈ 12.5 µg/mL) | 11 | 19.6 (≈ 12.5 µg/mL) | 11 | 19.6 (≈ 12.5 µg/mL) | 11 | 19.6 (≈ 12.5 µg/mL) | 11 | – |

Reference: ChEMBL document CHEMBL1955832, “Facile synthesis, characterization and pharmacological activities of 3,6-disubstituted 1,2,4-triazolo[3,4-b][1,3,4]thiadiazoles and 5,6-dihydro-3,6-disubstituted-1,2,4-triazolo[3,4-b][1,3,4]thiadiazoles” (2012)
